Calls of active or inactive are those of the source. No cut-off for these calls is given here.
Key:
OVCAR-5 [1] = assay: Antiproliferative activity against human OVCAR-5 cells assessed as cell growth inhibition measured after 3 days by cell viability assay; type: functional, cell-based; conditions: OVCAR-5, 72 h
MIA PaCa-2 = assay: Antiproliferative activity against human MIA PaCa-2 cells assessed as cell growth inhibition measured after 3 days by cell viability assay; type: functional, cell-based; conditions: MIA PaCa-2, 72 h
A2780 [2] = assay: Antiproliferative activity against human A2780 cells assessed as cell growth inhibition measured after 3 days by cell viability assay; type: functional, cell-based; conditions: A2780, 72 h
SF-268 = assay: Antiproliferative activity against human SF-268 cells assessed as reduction in the net protein increase inhibition by SRB assay; type: functional; conditions: pooled result: one value given for 6 cell lines, strains, targets or settings
A2780 [3] = assay: Inhibition of cell migration in human A2780 cells at 500 nM measured up to 48 hrs by wound healing scratch assay; type: functional; parameters: scale not given: the % may be the effect or the level left
How it was run: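 Wound-healing scratch assay: A2780 cells treated with DMSO or 500nM compound, imaged at 0, 12, 24 and 48h; wound closure quantified relative to DMSO wells.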

[4] = target: Transcription factor p65 (Homo sapiens) (UniProt Q04206); assay: Covalent modification of RELA in human MIA PaCa-2 cells assessed as high molecular weight band formation at 10 uM incubated for 2 hrs by Western blot analysis; type: cell-based; conditions: filed as modulator
How it was run: (§1)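 Non-transformed immortalized fallopian tube epithelial FT282C11, MiaPaCa2 or OVCAR5 cells treated with or without compound; lysates analysed by western blot probed with RELA antibody for high molecular weight bands.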

[5] = target: Transcription factor p65 (Homo sapiens) (UniProt Q04206); assay: Covalent modification of RELA in human OVCAR-5 cells assessed as increase in PARP cleavage at 10 uM incubated for 2 hrs by Western blot analysis; type: cell-based; conditions: filed as modulator
How it was run: (§2)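 Cancer cells treated with or without compound; lysates analysed by western blot for PARP cleavage.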

OVCAR-5 [6] = assay: Antiproliferative activity against human OVCAR-5 cells assessed as cell growth inhibition at 1.11 to 10 uM incubated for 6 hrs followed by compound removal and measured up to 72 hrs by IncuCyte live-cell imaging assay; type: functional, cell-based
[7] = target: T1, Inhibitor of nuclear factor kappa-B kinase subunit beta (Homo sapiens) (UniProt O14920); assay: Covalent modification of N-terminal hexa-his-tagged human recombinant IKKbeta assessed as high molecular weight band formation at 1:1 protein to compound concentration measured after 24 hrs by SDS-PAGE based silver staining analysis; conditions: filed as modulator
T1 sequence (whole entry): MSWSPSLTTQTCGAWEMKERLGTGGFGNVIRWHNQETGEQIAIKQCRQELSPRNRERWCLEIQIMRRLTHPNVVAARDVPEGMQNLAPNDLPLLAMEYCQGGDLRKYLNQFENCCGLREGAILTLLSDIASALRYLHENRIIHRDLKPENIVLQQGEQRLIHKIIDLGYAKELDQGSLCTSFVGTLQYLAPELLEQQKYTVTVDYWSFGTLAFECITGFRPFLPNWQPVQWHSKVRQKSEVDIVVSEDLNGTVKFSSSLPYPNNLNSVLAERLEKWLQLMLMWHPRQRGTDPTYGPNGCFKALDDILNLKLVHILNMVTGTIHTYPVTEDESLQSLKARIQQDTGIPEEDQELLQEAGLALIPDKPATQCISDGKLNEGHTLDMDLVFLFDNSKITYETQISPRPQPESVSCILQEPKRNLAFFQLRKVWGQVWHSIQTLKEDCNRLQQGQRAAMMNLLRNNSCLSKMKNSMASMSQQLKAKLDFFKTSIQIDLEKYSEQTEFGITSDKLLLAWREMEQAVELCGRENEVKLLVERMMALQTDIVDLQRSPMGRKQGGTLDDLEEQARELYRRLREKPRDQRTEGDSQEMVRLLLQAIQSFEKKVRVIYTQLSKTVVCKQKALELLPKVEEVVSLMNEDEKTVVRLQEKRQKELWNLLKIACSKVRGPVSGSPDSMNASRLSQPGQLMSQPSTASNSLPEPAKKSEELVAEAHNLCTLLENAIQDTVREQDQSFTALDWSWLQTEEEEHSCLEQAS
How it was run: (§3)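 Recombinant RELA and/or IKKβ proteins incubated in vitro with compound at equimolar or 10x concentration; mixtures resolved by SDS-PAGE and silver stained to detect the recombinant proteins and high molecular weight bands.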

[8] = target: Transcription factor p65 (Homo sapiens) (UniProt Q04206); assay: Covalent modification of RELA in human FT282C11 cells assessed as high molecular weight band formation at 10 uM incubated for 2 hrs by Western blot analysis; type: cell-based; conditions: filed as modulator; how it was run: as §1
[9] = target: Transcription factor p65 (Homo sapiens) (UniProt Q04206); assay: Covalent modification of RELA in human OVCAR-5 cells assessed as high molecular weight band formation at 10 uM incubated for 2 hrs by Western blot analysis; type: cell-based; conditions: filed as modulator; how it was run: as §1
[10] = target: Transcription factor p65 (Homo sapiens) (UniProt Q04206); assay: Covalent modification of RELA in human OVCAR-5 cells assessed as high molecular weight band formation incubated for 2 hrs by Western blot analysis; type: cell-based; conditions: filed as modulator; how it was run: as §1
[11] = target: Transcription factor p65 (Homo sapiens) (UniProt Q04206); assay: Covalent modification of RELA in human MIA PaCa-2 cells assessed as increase in PARP cleavage at 10 uM incubated for 2 hrs by Western blot analysis; type: cell-based; conditions: filed as modulator; how it was run: as §2
[12] = target: Transcription factor p65 (Homo sapiens) (UniProt Q04206); assay: Covalent modification of RELA in TNF-alpha induced human OVCAR-5 cells assessed as inhibition of nuclear localization of protein at 10 uM pretreated for 2 hrs followed by TNF-alpha stimulation for 10 mins by Western blot analysis; type: cell-based; conditions: filed as modulator
How it was run: (§4)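 Two sets of OVCAR5 cells treated with DMSO or compound; one set stimulated with TNFα, the other left unstimulated as control; read-out by western blot.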

A2780 [13] = assay: Inhibition of colony formation in human A2780 cells measured every day up to 4 days by IncuCyte live-cell imaging assay; type: functional, cell-based; conditions: DDE = dose-dependent effect
How it was run: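 A2780 ovarian cancer cells sparsely plated and grown with or without compound for 4 days under continuous Incucyte S3 live-cell imaging; colonies quantified against DMSO-treated wells at several time points.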

Homo sapiens = species: Homo sapiens; assay: Covalent modification of N-terminal hexa-his-tagged human recombinant IKKbeta/ N-terminus mouse recombinant RELA (1 to 325 residues) assessed as tertiary complex formation with RELA by measuring high molecular weight band formation at 1:1:1 protein/protein to compound concentration measured after 24 hrs by SDS-PAGE based silver staining analysis; conditions: filed as modulator; how it was run: as §3
CCRF-CEM = assay: Antiproliferative activity against human CCRF-CEM cells assessed as cell growth inhibition by measuring reduction in net protein increase inhibition by SRB assay; type: functional; conditions: pooled result: one value given for 6 cell lines, strains, targets or settings
[14] = target: Transcription factor p65 (Homo sapiens) (UniProt Q04206); assay: Inhibition of TNF-alpha induced RELA in human A549 cells assessed as reduction in NFkappaB mediated gene expression pretreated for 2 hrs followed by TNF-alpha stimulation for 3 hrs by […]; type: cell-based; conditions: filed as modulator, DDE = dose-dependent effect
How it was run: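 TNFα-induced NFκB reporter assay run as a dose-response with compound.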

[15] = target: Transcription factor p65 (Homo sapiens) (UniProt Q04206); assay: Covalent modification of RELA in TNF-alpha induced human OVCAR-5 cells assessed as inhibition of phosphorylation of IkappaB-alpha at 10 uM pretreated for 2 hrs followed by TNF-alpha stimulation for 10 mins by Western blot analysis; type: cell-based; conditions: filed as modulator; how it was run: as §4

Sequence of Transcription factor p65 (Homo sapiens) (Q04206 whole entry): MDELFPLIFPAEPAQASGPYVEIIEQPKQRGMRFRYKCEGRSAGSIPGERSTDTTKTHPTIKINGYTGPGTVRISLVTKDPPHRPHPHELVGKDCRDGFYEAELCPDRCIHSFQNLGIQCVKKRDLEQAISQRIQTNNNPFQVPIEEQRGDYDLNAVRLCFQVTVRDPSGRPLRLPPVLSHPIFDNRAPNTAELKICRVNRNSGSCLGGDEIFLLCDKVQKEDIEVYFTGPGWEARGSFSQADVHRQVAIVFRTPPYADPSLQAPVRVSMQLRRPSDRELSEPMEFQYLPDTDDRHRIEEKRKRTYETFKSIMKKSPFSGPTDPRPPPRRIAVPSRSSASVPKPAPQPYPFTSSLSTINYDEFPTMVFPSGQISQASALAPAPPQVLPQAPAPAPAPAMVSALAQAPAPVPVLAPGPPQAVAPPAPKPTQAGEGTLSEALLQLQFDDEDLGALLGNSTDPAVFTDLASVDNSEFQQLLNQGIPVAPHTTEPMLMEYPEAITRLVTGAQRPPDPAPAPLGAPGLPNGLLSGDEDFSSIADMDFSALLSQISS

Row | Compound | IC50 (OVCAR-5 [1]) | IC50 (MIA PaCa-2) | IC50 (A2780 [2]) | other results
1 | C=C1CC2(OC1=O)C(=O)N(CCCCCCCCCCCN1C(=O)C3(CC(=C)C(=O)O3)c3ccccc31)c1ccccc12 (stereo unspecified) | 830 nM | 2030 nM | 770 nM | –
2 | C=C1CC2(OC1=O)C(=O)N(CCCN1C(=O)C3(CC(=C)C(=O)O3)c3ccccc31)c1ccccc12 (stereo unspecified) | 90 nM | 130 nM | 230 nM | GI50 (SF-268): 1760 nM; Activity (A2780 [3]): 50%; Activity [4]: Active; Activity [5]: Active; Activity (OVCAR-5 [6]): Active; Activity [7]: Active; Activity [8]: Active; Activity [9]: Active; Activity [10]: Active; Activity [11]: Active; Activity [12]: Active; inhibition (A2780 [13]): Dde; Activity (Homo sapiens): Active; GI50 (CCRF-CEM): 380 nM; inhibition [14]: Dde; Activity [15]: Active
3 | C=C1CC2(OC1=O)C(=O)N(CCN1C(=O)C3(CC(=C)C(=O)O3)c3ccccc31)c1ccccc12 (stereo unspecified) | 320 nM | – | 390 nM | –
4 | C=C1CC2(OC1=O)C(=O)N(CCCCCCCCCCCCN1C(=O)C3(CC(=C)C(=O)O3)c3ccccc31)c1ccccc12 (stereo unspecified) | 420 nM | 1500 nM | 500 nM | –
5 | C=C1CC2(OC1=O)C(=O)N(Cc1ccc(CN3C(=O)C4(CC(=C)C(=O)O4)c4ccccc43)cc1)c1ccccc12 (stereo unspecified) | 180 nM | 270 nM | 310 nM | –
6 | C=C1CC2(OC1=O)C(=O)N(CCCCCN1C(=O)C3(CC(=C)C(=O)O3)c3ccccc31)c1ccccc12 (stereo unspecified) | 90 nM | 200 nM | 270 nM | –
7 | C=C1CC2(OC1=O)C(=O)Nc1ccccc12 (stereo unspecified) | 3130 nM | 2050 nM | 990 nM | –
8 | C=C1CC2(OC1=O)C(=O)N(CCCCN1C(=O)C3(CC(=C)C(=O)O3)c3ccccc31)c1ccccc12 (stereo unspecified) | 150 nM | – | 360 nM | –

Further lines, with some results ahead:

Row | IC50 (OVCAR-5 [1]) | IC50 (MIA PaCa-2) | IC50 (A2780 [2]) | Compound | other results
9 | 390 nM | 740 nM | 600 nM | C=C1CC2(OC1=O)C(=O)N(CCCCCCCCN1C(=O)C3(CC(=C)C(=O)O3)c3ccccc31)c1ccccc12 (stereo unspecified) | –
10 | 480 nM | 1220 nM | 1080 nM | C=C1CC2(OC1=O)C(=O)N(CCCCCCCCCN1C(=O)C3(CC(=C)C(=O)O3)c3ccccc31)c1ccccc12 (stereo unspecified) | –
11 | 410 nM | 560 nM | 490 nM | C=C1CC2(OC1=O)C(=O)N(CCCCCCCCCCN1C(=O)C3(CC(=C)C(=O)O3)c3ccccc31)c1ccccc12 (stereo unspecified) | –
12 | > 10000 nM | > 10000 nM | > 10000 nM | CC1CC2(OC1=O)C(=O)N(CCCCCCCN1C(=O)C3(CC(C)C(=O)O3)c3ccccc31)c1ccccc12 (stereo unspecified) | –
13 | 300 nM | 230 nM | 410 nM | C=C1CC2(OC1=O)C(=O)N(CCCCCCN1C(=O)C3(CC(=C)C(=O)O3)c3ccccc31)c1ccccc12 (stereo unspecified) | –
14 | 340 nM | 260 nM | 410 nM | C=C1CC2(OC1=O)C(=O)N(CCCCCCCN1C(=O)C3(CC(=C)C(=O)O3)c3ccccc31)c1ccccc12 (stereo unspecified) | –
